Published values from different studies.
Protocols differ between the studies behind these lines.
Target: Serine/threonine-protein kinase PAK 6 (PAK6, Homo sapiens, UniProt Q9NQU5)

SMILES	assay	setting	measurement	result
N#CCCc1ccc2c(c1)-c1[nH]c3ccc([N+](=O)[O-])cc3c1CC(=O)N2	cell-free assay	0.5 µM	remaining signal	104%
CCCS(=O)(=O)Nc1ccc(F)c(C(=O)c2c[nH]c3ncc(-c4ccc(Cl)cc4)cc23)c1F	enzyme activity, inhibitor	1 µM	inhibition	< 20%
CCC(=N\O)/C(C)=C/c1ccc(F)cc1	cell-free assay, competition with immobilised ligand	1 µM	remaining binding	100%
CC/C(=N\NC(=O)NCc1cccc(O)c1)c1ccc(O)c(C)c1O	enzyme activity, inhibitor	0.1 µM	inhibition	1.5%
Cc1cnc(NC2CCOCC2)nc1-n1cnc(C(=O)NC(CN)c2cc(F)cc(Cl)c2)c1 (centres unmarked)	enzyme activity, inhibitor, radiometric	1 µM	remaining activity	70%
COc1cc(Cl)c(C(=O)N[C@@H](CN[C@H]2CC[C@@H](N)CC2)Cc2ccc(C#N)cc2)cc1-c1ccc(CN[C@H](C)c2ccc(C)cc2)o1	enzyme activity, inhibitor	1 µM	remaining activity	95%
Cc1ccc(NC(=O)c2ccc(CN3CCN(C)CC3)cc2)cc1Nc1nc(-c2cccnc2)cs1	cell-free assay	0.5 µM	remaining signal	101%
CO[C@H]1CC[C@H](CNc2ccc(S(=O)(=O)NC(=O)c3ccc(N4CCN(CC5=C(c6ccc(Cl)cc6)CC(C)(C)CC5)CC4)cc3Oc3cnc4[nH]ccc4c3)cc2[N+](=O)[O-])CC1	cell-free assay, competition with immobilised ligand	1 µM	remaining binding	75%
Cc1ccc(NC(=O)c2ccc(C)c(C(F)(F)F)c2)cc1C#Cc1nn(C2CCC(O)CC2)c2ncnc(N)c12 (centres unmarked)	cell-free assay	10 µM	remaining signal	92%
CNC(=O)c1cc(Oc2ccc(NC(=O)Nc3ccc(Cl)c(C(F)(F)F)c3)cc2)ccn1	enzyme activity, inhibitor	0.3 µM	inhibition	-33%
CS(=O)(=O)NCC[C@H](NC(=O)c1cncc2c1cnn2-c1ccc(F)cc1)c1ccnc(S(C)(=O)=O)c1	cell-free assay, competition with immobilised ligand	1 µM	remaining binding	100%
COc1cc(/C=C/C(=O)CC(=O)/C=C/c2ccc(O)c(OC)c2)ccc1O	enzyme activity, inhibitor	1 µM	activity vs control	82%
CC(C)(C)c1nc2c(s1)c1nc(N)ncc1c1ccc(NS(=O)(=O)c3c(F)cccc3F)c(F)c12	enzyme activity, inhibitor, radiometric	1 µM	remaining activity	89%
FC(F)c1nc2ccccc2n1-c1nc(N2CCOCC2)nc(N2CCOCC2)n1	enzyme activity, inhibitor	10 µM	remaining activity	93%
CSc1cccnc1N1CCN(Cc2nc3ccccc3[nH]2)CC1	cell-free assay, competition with immobilised ligand	1 µM	remaining binding	100%
Nc1nc(Nc2ccccc2)sc1C(=O)c1c(F)cccc1F	enzyme activity, inhibitor	10 µM	remaining activity	87%
O=C(NCc1ncc(C(F)(F)F)cc1Cl)c1ccc2c(c1)C1(CCS(=O)(=O)CC1)[C@@H](C1CC1)N2S(=O)(=O)c1ccc(F)cc1	cell-free assay, competition with immobilised ligand	1 µM	remaining binding	100%
Nc1ncnc2occ(-c3ccc(NC(=O)Nc4cc(C(F)(F)F)ccc4F)cc3)c12	cell-free assay, inhibitor	20 µM	remaining signal	53%
CCCOc1ccc([C@@H]2[C@@H](C(=O)O)[C@H](c3ccc4c(c3)OCO4)CN2CC(=O)Nc2c(CC)cccc2CC)cc1	cell-free assay, competition with immobilised ligand	1 µM	remaining binding	83%
O=C(Nc1cnn(-c2csc(C(=O)NC3COC3)c2)c1)Nc1ccccc1Cl	enzyme activity, inhibitor	5 µM	remaining activity	131%
